The results in this text go back to ChEMBL document CHEMBL2417527, “Prenylated and geranylated flavonoids increase production of reactive oxygen species in mouse macrophages but inhibit the inflammatory response” (J Nat Prod, 2013).

Test [1] is described as follows: Antioxidant activity assessed as hypochlorous acid scavenging activity by fluorescence assay. The format is functional. In a few lines:
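Oxidation of dihydrorhodamine 123 to rhodamine was followed. Final concentrations were 100 mM phosphate buffer (pH 7.4), compound in methanol at 0.625–100 μM, 5 μM DHR and 5 μM HClO. Fluorescence (ex 485, em 528 nm) was read at 37 °C immediately after mixing. Five independent experiments were run, each in triplicate.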

Test [2] in a line: Antioxidant activity assessed as NADH/phenazine methosulfate generated superoxide anion scavenging after 2 mins by NBT reduction assay. The test is classed as functional. In a few lines: (§1)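 Superoxide was generated by NADH/PMS. Final concentrations were 19 mM phosphate buffer (pH 7.4), compound in DMSO at 12.5–1000 μM, 166 μM NADH, 43.3 μM NBT and 2.7 μM PMS. NBT reduction to diformazan was read as absorbance at 560 nm after 2 min of mixing at room temperature. Five independent experiments were run, each in triplicate.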

In test [3] the test system is J774.A1. Nature of the test: Reduction of ROS production in LPS-stimulated mouse J774A1 cells at 0.25 to 1.25 uM after 24 hrs by flow cytometry. The test is classed as functional, cell-based. In outline:
(§2)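 Macrophages in serum-free DMEM were pretreated with compound (0.25 or 1.25 μM) for 1 h. E. coli 0111:B4 LPS (1 μg/mL) was then added for 24 h, with DCFH2-DA added 30 min before the end. DCF fluorescence was measured by flow cytometry (ex 488/em 525 nm). Results were compared with cells given vehicle plus LPS.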
Background: In flow cytometry, cells or beads pass a laser one at a time.

The nature of test [4]: Antioxidant activity assessed as hydrogen peroxide radical scavenging activity by chemiluminescence method. The test is classed as functional. In a few lines: (§3)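 Lucigenin chemiluminescence was used. Each reaction contained 50 mM Tris-HCl (pH 7.4), compound in DMSO at 125–1000 μM, 800 μM lucigenin and 1% (v/v) H2O2. Luminescence was read at 37 °C immediately after mixing. Five independent experiments were run, each in triplicate.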

The test system of test [5] is J774.A1. Nature of the test: Induction of ROS production in mouse J774A1 cells at 0.25 to 1.25 uM after 30 mins by flow cytometry relative to control. The format is functional. In outline: (§4)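 Cells were grown to 80–90% confluence and switched to serum-free DMEM. They were loaded with 10 μM DCFH2-DA for 1 h, and compound (0.25 or 1.25 μM, 0.1% DMSO) was added for the final 30 min. Cells were washed, scraped off in PBS/lidocaine, and DCF was measured by flow cytometry (ex 488/em 525 nm). Results were compared with vehicle-treated cells; mean ± SE of four experiments.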

The test system of test [6] is J774.A1. Nature of the test: Reduction of ROS production in LPS-stimulated mouse J774A1 cells at 0.25 to 1.25 uM after 30 mins by flow cytometry. The test is classed as functional, cell-based.
Test [7] is described as follows: Antioxidant activity assessed as hydrogen peroxide radical scavenging activity at 1 mM by chemiluminescence method. The test is classed as functional. In a few lines: as §3
The subject of test [8] is J774.A1. Description: Induction of ROS production in LPS-stimulated mouse J774A1 cells at 0.25 to 1.25 uM after 24 hrs by flow cytometry. The test is classed as functional, cell-based. In a few lines: as §2
The nature of test [9]: Antioxidant activity assessed as NADH/phenazine methosulfate generated superoxide anion scavenging at 1 mM after 2 mins by NBT reduction assay. The format is functional. In a few lines:
as §1

Test [10] has as its system J774.A1. Nature of the test: Induction of ROS production in LPS-stimulated mouse J774A1 cells at 1.25 uM after 30 mins by flow cytometry relative to control. The test is classed as functional.
The subject of test [11] is J774.A1. Nature of the test: Induction of ROS production in mouse J774A1 cells at 0.25 uM after 30 mins by flow cytometry relative to control. The format is functional. In a few lines:
as §4

Test [12] concerns J774.A1. Description: Reduction of LPS-induced COX2 expression in mouse J774A1 cells at 1.25 uM pretreated 1 hr before LPS challenge measured after 24 hrs. The format is functional, cell-based. In outline: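 Macrophages were pretreated with 1.25 μM compound for 1 h, then stimulated with 1 μg/mL LPS for 24 h. Lysates (40 μg protein) were run on 12% gels and blotted to PVDF. COX-2 was detected with antibody at 1:500 and normalized to β-actin by densitometry. Four independent experiments.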

The subject of test [13] is J774.A1. Description: Induction of ROS production in mouse J774A1 cells at 1.25 uM after 24 hrs by flow cytometry relative to control.
The subject of test [14] is J774.A1. Nature of the test: Induction of ROS production in mouse J774A1 cells at 1.25 uM after 30 mins by flow cytometry relative to control. The format is functional. In a few lines:
as §4

In test [15] the test system is J774.A1. Nature of the test: Effect on ROS production in LPS-stimulated mouse J774A1 cells at 0.25 to 1.25 uM after 30 mins by flow cytometry. The test is classed as functional, cell-based.

Active and inactive are the calls of the source. The calls are words filed in the database; no cut-off is given here. Some results are limits rather than exact numbers.

One may read the IC50 as the concentration at which inhibition is half-maximal. As for `CC(C)=CCc1c2c(c3occ(-c4ccc(O)c(O)c4)c(=O)c3c1O)C=CC(C)(C)O2` [POMIFERIN], the values for the IC50 in [1], in test [2] and in test [4] were 9.1 µM, 73.3 µM and 899 µM, respectively. In addition, the outcome with J774.A1 [3] and in the test with J774.A1 [6] was Active. Also, in the test on J774.A1 [5], the “fold change (FC)” value is listed as 0.95.
For the compound `CC(C)=CCc1c2c(c3occ(-c4ccc(O)cc4)c(=O)c3c1O)C=CC(C)(C)O2` [OSAJIN], the Activity in [7] came out at 17%; in test [9], 39%. Moreover, the outcome in the test with J774.A1 [8] was Active. The IC50 in test [1] was 31 µM; in test [2] it was > 1000 µM; in test [4], > 1000 µM. For the same compound, the figures for the “fold change (FC)” value with J774.A1 [10] and in the test on J774.A1 [5] were 1.59 and 0.95, respectively.
In the case of `CC(C)=CCc1c(-c2ccc(O)cc2O)oc2cc3c(c(O)c2c1=O)C=CC(C)(C)O3` [CUDRAFLAVONE B], the “fold change (FC)” value with J774.A1 [11] came to 2.13; in the test on J774.A1 [10], 1.71; in the test on J774.A1 [13], 2; in the test on J774.A1 [14], 3.12. In addition, in the test on J774.A1 [12], the result was inactive. The outcome with J774.A1 [8] was Active. For the same compound, the figures for the IC50 in [1], in [2] and in [4] were 1.8 µM, 219 µM and 641 µM, respectively.
Take `CC(C)=CCC/C(C)=C/Cc1c(O)cc2c(c1O)C(=O)C[C@@H](c1ccc(O)c(O)c1)O2` [NYMPHAEOL A]: the result in the test on J774.A1 [15] was inactive. The outcome with J774.A1 [12] was Active. Also, the IC50 in [1] amounted to 2.3 µM; in test [2], 41.2 µM; in [4], 554 µM. For the same compound, the fold change (FC) with J774.A1 [13] was 0.79; in the test with J774.A1 [5] it was 0.95.
